Assay results published in ChEMBL document CHEMBL3259661, “Identification of a neuroprotective and selective butyrylcholinesterase inhibitor derived from the natural alkaloid evodiamine” (Eur J Med Chem, 2014).
Active and inactive are the calls of the source. The rule behind the calls is not given here.

Columns and labels:
[1] = biological target: Cholinesterase (Equus caballus, UniProt P81908); assay: (§1) Inhibition of equine serum BChE by Ellman's method
Outline: (§2)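 Ethanol stocks diluted into assay, highest final concentration 10^-4 M. For curves, at least five concentrations (normally 10^-4 to 10^-9 M), each in triplicate; at least 3 independent determinations.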

[2] = test system: HT-22; assay: Neuroprotection against glutamate challenged mouse HT22 cells assessed as reduction in cell viability at 5 to 10 uM after 48 hrs by MTT assay; format: functional, cell-based
Outline: (§3)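 Murine hippocampal HT-22 cells grown in high-glucose DMEM + 10% heat-inactivated FCS, 37 °C, 5% CO2. Seeded 5 × 10³/well, cultured 24 h, then 24 h with compound (DMSO stock, final DMSO ≤0.1%) plus 5 mM glutamate. MTT (4 mg/mL stock diluted 1:10) for 3 h, 10% SDS lysis, absorbance 560 nm next day. Viability as % of untreated control. Means ± SD, ≥3 independent experiments.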

[3] = biological target: Cholinesterase (Equus caballus) (UniProt P81908); assay: Inhibition of equine serum BChE at 10 uM by Ellman's method
[4] = biological target: Acetylcholinesterase (Electrophorus electricus, UniProt O42275); assay: Inhibition of electric eel AChE by Ellman's method; outline: as §2
[5] = Selectivity ratio of IC50 for Electrophorus electricus acetylcholinesterase to IC50 for equine serum butyrylcholinesterase
Outline: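 Ratio IC50(AChE)/IC50(BChE), with both IC50s from Ellman assays (electric eel AChE, equine serum BChE, 25 °C, 412 nm, at least five concentrations in triplicate, at least 3 independent determinations).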

[6] = biological target: Acetylcholinesterase (Electrophorus electricus) (UniProt O42275); assay: Inhibition of electric eel AChE at 10 uM by Ellman's method
[7] = Antioxidant activity in phosphate buffer assessed as scavenging activity against peroxy radicals at pH 7.4 by ORAC-FL method relative to trolox; format: functional
Outline: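 ORAC-FL in 75 mM phosphate buffer pH 7.4, 37 °C; sample with fluorescein (300 nM final) preincubated 15 min, then AAPH (12 mM final) added; fluorescence read every 60 s for 90 min (ex 485/em 535 nm). Blank and Trolox calibration in each assay; AUC from blank-normalised decay curves; expressed as Trolox equivalents.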

[8] = test system: HT-22; assay: Neuroprotection against glutamate challenged mouse HT22 cells assessed as reduction in cell viability at 1 to 25 uM after 48 hrs by MTT assay; format: functional, cell-based; outline: as §3
[9] = test system: HT-22; assay: Neurotoxicity against mouse HT22 cells assessed as reduction in cell viability at 1 to 25 uM […] by MTT assay; format: toxicity, cell-based; settings: ht-22, 25 µM
[10] = test system: HT-22; assay: Neurotoxicity against mouse HT22 cells assessed as reduction in cell viability at 25 uM […] by MTT assay; format: toxicity, cell-based; settings: ht-22, 25 µM
[11] = test system: HT-22; assay: Neurotoxicity against mouse HT22 cells assessed as reduction in cell viability at 1 to 10 uM […] by MTT assay; format: toxicity, cell-based; settings: ht-22, 10 µM
[12] = biological target: Cholinesterase (Equus caballus) (UniProt P81908); assay: as §1; settings: TDE = time-dependent effect; outline: as §2
[13] = biological target: Cholinesterase (Equus caballus) (UniProt P81908); assay: Binding affinity to equine serum BChE assessed as compound-enzyme complex stability
Outline: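 Kinetic study on equine serum BChE with time-dependent inhibition followed to steady state (60 min); equilibrium constant of inhibitor–BChE complex (K_C) and carbamoylation rate constant (k3) determined.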

[14] = test system: HT-22; assay: Neuroprotection against glutamate challenged mouse HT22 cells assessed as reduction in cell viability at 5 uM after 48 hrs by MTT assay; format: functional, cell-based
[15] = biological target: Cholinesterase (Equus caballus) (UniProt P81908); assay: Inhibition of equine serum BChE at 100 uM by Ellman's method
[16] = biological target: Acetylcholinesterase (Electrophorus electricus) (UniProt O42275); assay: Inhibition of electric eel AChE at 100 uM by Ellman's method

Chain of Acetylcholinesterase (O42275 whole entry): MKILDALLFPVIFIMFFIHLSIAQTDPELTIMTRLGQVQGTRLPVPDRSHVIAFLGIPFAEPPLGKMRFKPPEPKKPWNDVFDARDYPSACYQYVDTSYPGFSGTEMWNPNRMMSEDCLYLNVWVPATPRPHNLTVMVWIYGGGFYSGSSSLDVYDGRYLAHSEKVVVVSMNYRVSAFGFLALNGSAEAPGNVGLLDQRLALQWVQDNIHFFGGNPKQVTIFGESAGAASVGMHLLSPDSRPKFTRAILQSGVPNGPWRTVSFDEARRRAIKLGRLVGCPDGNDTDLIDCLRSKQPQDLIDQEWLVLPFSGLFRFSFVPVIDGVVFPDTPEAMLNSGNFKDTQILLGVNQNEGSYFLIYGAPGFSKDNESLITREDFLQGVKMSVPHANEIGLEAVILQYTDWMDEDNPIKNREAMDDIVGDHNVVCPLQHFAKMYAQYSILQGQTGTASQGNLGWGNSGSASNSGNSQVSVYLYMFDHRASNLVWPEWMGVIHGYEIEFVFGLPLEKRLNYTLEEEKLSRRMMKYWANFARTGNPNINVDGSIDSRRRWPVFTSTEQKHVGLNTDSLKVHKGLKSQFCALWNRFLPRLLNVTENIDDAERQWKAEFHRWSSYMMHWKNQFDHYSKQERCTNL
Chain of Acetylcholinesterase (Electrophorus electricus) (O42275 24-633 limits assumed): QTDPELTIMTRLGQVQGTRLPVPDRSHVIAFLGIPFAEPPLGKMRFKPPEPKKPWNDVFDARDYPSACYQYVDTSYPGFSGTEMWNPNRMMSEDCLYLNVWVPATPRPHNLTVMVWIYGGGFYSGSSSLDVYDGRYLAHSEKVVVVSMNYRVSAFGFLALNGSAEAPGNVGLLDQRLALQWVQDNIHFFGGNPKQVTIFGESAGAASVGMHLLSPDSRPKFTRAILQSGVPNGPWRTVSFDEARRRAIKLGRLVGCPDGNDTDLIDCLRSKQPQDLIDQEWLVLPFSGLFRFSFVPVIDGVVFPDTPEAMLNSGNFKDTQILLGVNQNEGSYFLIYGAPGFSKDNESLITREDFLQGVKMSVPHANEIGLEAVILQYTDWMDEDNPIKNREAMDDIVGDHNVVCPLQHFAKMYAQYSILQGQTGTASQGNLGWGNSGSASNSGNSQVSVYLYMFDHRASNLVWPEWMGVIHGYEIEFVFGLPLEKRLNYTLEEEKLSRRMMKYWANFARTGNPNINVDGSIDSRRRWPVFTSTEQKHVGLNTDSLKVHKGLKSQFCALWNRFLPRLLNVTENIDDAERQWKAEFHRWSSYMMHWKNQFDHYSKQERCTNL
Chain of Cholinesterase (Equus caballus) (P81908 whole entry): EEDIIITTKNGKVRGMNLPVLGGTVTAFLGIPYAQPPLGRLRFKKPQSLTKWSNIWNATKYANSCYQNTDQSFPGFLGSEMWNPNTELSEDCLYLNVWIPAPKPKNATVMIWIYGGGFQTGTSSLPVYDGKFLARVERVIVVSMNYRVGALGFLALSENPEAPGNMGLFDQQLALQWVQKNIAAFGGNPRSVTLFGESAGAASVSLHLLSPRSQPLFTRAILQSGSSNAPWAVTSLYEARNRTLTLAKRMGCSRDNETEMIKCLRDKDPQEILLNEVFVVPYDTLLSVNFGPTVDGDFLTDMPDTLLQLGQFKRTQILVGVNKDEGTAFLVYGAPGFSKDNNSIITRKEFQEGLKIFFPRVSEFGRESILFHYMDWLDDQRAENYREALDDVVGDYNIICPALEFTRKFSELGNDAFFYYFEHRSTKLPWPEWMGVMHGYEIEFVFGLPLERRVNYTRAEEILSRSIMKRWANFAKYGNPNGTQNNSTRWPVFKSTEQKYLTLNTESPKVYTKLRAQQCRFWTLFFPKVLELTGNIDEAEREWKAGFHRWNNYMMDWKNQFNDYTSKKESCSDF
Chain of Cholinesterase (P81908 whole entry): as above

SMILES	IC50 [1] [µM]	inhibition [3] [%]	IC50 [4] [µM]	Ratio IC50 [5]	inhibition [6] [%]	other results
CN1c2ccccc2CN2CCc3c([nH]c4ccccc34)C21 (stereo not given)	2.68	5.57	> 10	> 3.73	24	Activity [2]: Active; ORAC value (Trolox equivalents) [7]: 2.32
CN1c2ccc(OCc3ccccc3)cc2C(=O)N2CCc3c([nH]c4ccccc34)C21 (stereo not given)	0.88	6.07	3.01	3.42	5.52	–
COc1cccc(NC(=O)Oc2ccc3c(c2)C(=O)N2CCc4c([nH]c5ccccc45)C2N3C)c1 (stereo not given)	> 10	3	> 10	–	15	–
CCCCNC(=O)Oc1ccc2c(c1)C(=O)N1CCc3c([nH]c4ccccc34)C1N2C (stereo not given)	> 10	12	> 10	–	10	–
CCCCCCCNC(=O)Oc1ccc2c(c1)C(=O)N1CCc3c([nH]c4ccccc34)C1N2C (stereo not given)	–	–	–	–	–	Activity [8]: Active; Activity [9]: Toxic; ORAC value (Trolox equivalents) [7]: 0.32
CC(C)c1ccc(NC(=O)Oc2ccc3c(c2)CN2CCc4c([nH]c5ccccc45)C2N3C)cc1 (stereo not given)	> 10	41	> 10	–	13	–
CCCCCCCNC(=O)Oc1ccc2c(c1)CN1CCc3c([nH]c4ccccc34)C1N2C (stereo not given)	0.077	7.11	> 10	> 130	17	Activity [10]: Toxic; Activity [11]: Non-toxic; Activity [8]: Active; inhibition [12]: tde; K [13]: 492 nM; ORAC value (Trolox equivalents) [7]: 1.75
CN1c2ccc(OC(=O)NCc3ccccc3)cc2C(=O)N2CCc3c([nH]c4ccccc34)C21 (stereo not given)	> 10	15	> 10	–	10	–
CN1c2ccc(OC(=O)NCc3ccccc3)cc2CN2CCc3c([nH]c4ccccc34)C21 (stereo not given)	2.15	5.67	> 10	> 4.65	34	–
O=c1c(O)c(-c2ccc(O)c(O)c2)oc2cc(O)cc(O)c12	–	–	–	–	–	Activity [14]: Active
CN1c2ccccc2C(=O)N2CCc3c([nH]c4ccccc34)C21 (stereo not given)	4.62	5.34	> 10	> 2.16	37	–
CN1c2ccc(O)cc2C(=O)N2CCc3c([nH]c4ccccc34)C21 (stereo not given)	> 100	–	> 100	–	29	–
CCCCNC(=O)Oc1ccc2c(c1)CN1CCc3c([nH]c4ccccc34)C1N2C (stereo not given)	3.97	5.4	> 10	> 2.52	47	–
CNC(=O)Oc1ccc2c(c1)[C@]1(C)CCN(C)[C@@H]1N2C	–	7.22	–	–	8.11	–
COc1cccc(NC(=O)Oc2ccc3c(c2)CN2CCc4c([nH]c5ccccc45)C2N3C)c1 (stereo not given)	> 10	30	> 10	–	19	–
CCNC(=O)Oc1ccc2c(c1)CN1CCc3c([nH]c4ccccc34)C1N2C (stereo not given)	1.03	5.99	> 10	> 9.71	26	–
CCNC(=O)Oc1ccc2c(c1)C(=O)N1CCc3c([nH]c4ccccc34)C1N2C (stereo not given)	> 10	21	> 10	–	15	–
CC(C)c1ccc(NC(=O)Oc2ccc3c(c2)C(=O)N2CCc4c([nH]c5ccccc45)C2N3C)cc1 (stereo not given)	> 10	7	> 10	–	14	–
CN1c2ccc(O)cc2CN2CCc3c([nH]c4ccccc34)C21 (stereo not given)	19.3	4.71	> 100	> 5.17	–	Activity [10]: Toxic; Activity [11]: Non-toxic; Activity [8]: Active; inhibition [15]: 47%; inhibition [16]: 43%; ORAC value (Trolox equivalents) [7]: 3.55
